Screens: PubChem BioAssay, several laboratories
UPR XBP1 act: adaptive UPR (XBP1) activation; CHO-XBP1 luciferase reporter, IRE1-XBP1 UPR activation, luminescence; percent of tunicamycin response, DMSO as zero; 0.33% of 330,000 active; AID 463104; activation, % at 20 µM;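 active means versus positive control, 20 µM dose yields 30% or more activation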
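Material: CHO cell line with stable XBP1 luciferase reporter; schedule: 16-18 h cell attachment at 37 °C, then 6 h compound exposure; signal: glow luminescence from Steady-Glo reagent; medium: serum-containing F12 medium, 10% FBS; benchmarks: tunicamycin 10 µg/mL and vehicle-only wells; read-out: percent activation relative to tunicamycin reference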
CHOP UPR activ: apoptotic UPR (CHOP) activation; CHO-CHOP luciferase reporter, luminescence; percent of tunicamycin response over DMSO baseline; activation, % at 10 µM; 0.34% of 330,000 active;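 active means at 10 µM dose, activation of 40% or more, normalized to positive control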
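assay system = CHO CHOP reporter cells | amount = 500 CHO-CHOP cells per well | buffer or medium = F12 with 10% FBS | incubation = 16-18 h cell attachment, then 6 h compound exposure, 37 °C | detection = luminescence read with Steady-Glo | read-out = percent activation relative to tunicamycin control | controls = tunicamycin high control, DMSO low control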
CHOP inh: inhibitors of CHOP induction in ER stress response; CHO-K1 CHOP-promoter luciferase, tunicamycin-induced, 15-18 h; inhibition, % at 10 µM; 3.8% of 220,000 active; AID 2732;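 active means compounds that reduced the stress-induced luciferase reporter signal by more than about 70% of percent inhibition, limit read from the data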
FXN GAA850 act: frataxin GAA850 promoter activation. HEK293 lucGAA850 FXN promoter luciferase reporter, 24 h; percent of 10 µM SAHA response. activation, % at 6 µM. 0.56% of 360,000 active;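 active means activation above the average of all compounds screened plus 3 SD, cutoff fixed separately per campaign, cut at about 7.5% in these data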
CHOP inh conf: confirmation of CHOP induction inhibitors. inhibition, % at 10 µM. shares compounds with CHOP inh. CHO-CHOP promoter luciferase reporter, tunicamycin-induced, luminescence. 45% of 2,100 active;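 active means mean of three repeat readings of reporter signal inhibition above a set limit, cut at about 70% in these data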
Of the large screens only hits and unclear results are named; the others gave an inactive call (follow-up assays come after a bar, where shown). Shown is part of a subset that was picked to be rich in hits.

Cc1ccc(/C=C2\C(=O)NC(=S)N(c3ccccc3F)C2=O)s1	CHOP inh 107 (no result: UPR XBP1 act, CHOP UPR activ)
CCOC(=O)c1c(NC(NC(=O)CF)C(Cl)(Cl)Cl)sc2c1CCCC2 (stereo not drawn)	CHOP inh 74
CCOC(=O)C1=C(N)Oc2cc(C)oc(=O)c2C12C(=O)N1c3c(cccc32)C(C)CC1(C)C (stereo not drawn)	CHOP inh 83
CCOc1cc(CNCCc2c[nH]c3ccccc23)cc(Cl)c1OCC	CHOP inh 80
CC12CNCC(C)(CNC1)C2O (stereo not drawn)	CHOP inh 88
CC1=CC2/C=C(\C)CCC(O)C(O)/C=C/C(=O)C23C(=O)NC(CC(C)C)C3C1C (stereo not drawn)	CHOP inh 105 | CHOP inh conf 125
CCCCn1c(=O)c(C(=O)Nc2ccccc2C)c(O)c2ccccc21	none (no result: CHOP inh)
CCc1c(C(=O)OC)ncc2[nH]c3cc(OC)c(OC)cc3c12	none (no result: UPR XBP1 act, CHOP UPR activ, FXN GAA850 act)
NC(N)=Nc1ccc2[nH]c3c(c2c1)C[C@@]1(O)[C@H]2Cc4ccc(O)c5c4[C@@]1(CCN2CC1CC1)[C@H]3O5	FXN GAA850 act 11
CC(C)CCn1c(=O)c(C(=O)Nc2ccccc2S(N)(=O)=O)c(O)c2ccccc21	CHOP inh 92
Cc1ccc(C)c(NP(=O)(Oc2ccccc2)Oc2ccccc2)c1	none (no result: CHOP inh)
CCC(=Nc1ccc2c(c1)CCC2)c1c(O)n(C2CCCCC2)c(=O)[nH]c1=O	CHOP inh 76
CCOC(=O)C1=C(N)Oc2cc(C)oc(=O)c2C12C(=O)N1c3c(cccc32)C(C)=CC1(C)C (stereo not drawn)	none
CCCCOC(=O)c1ccccc1N	none (no result: UPR XBP1 act, CHOP UPR activ, CHOP inh)
O=c1[nH]c(=S)n(CCC2=CCCCC2)c(O)c1/C=N/Nc1ccccc1	CHOP inh 73
C=CCN1C(=O)/C(=C/c2cccs2)C(=O)NC1=S	CHOP inh 80 (no result: UPR XBP1 act, CHOP UPR activ)
COc1cc(C=C2C(=O)NC(=O)NC2=O)ccc1OCc1ccc([N+](=O)[O-])cc1	none (no result: UPR XBP1 act, CHOP UPR activ)
CCOC(=O)C1=C(N)OC2=C(C(=O)CCC2)C12C(=O)N1c3c(ccc(C)c32)C(C)=CC1(C)C (stereo not drawn)	none
CCOC(=O)c1c(NC(=O)c2c(N)n(CCCOC)c3nc4ccccc4nc23)sc2c1CCCC2	none
CCCCCCOC(=O)c1ccccc1N	CHOP inh 97 | CHOP inh conf 103
C[Se]C[C@H](N)C(=O)O	none (no result: UPR XBP1 act, CHOP UPR activ, FXN GAA850 act)
Nc1ncnc2c1ccn2[C@@H]1O[C@H](CO)[C@@H](O)[C@H]1O	none (no result: CHOP inh)
C[C@H]1CCC/C=C/[C@@H]2C[C@H](O)C[C@H]2[C@H](O)/C=C/C(=O)O1	CHOP UPR activ 115 (no result: CHOP inh)
CCOc1c(Cl)cc(CNCCc2c[nH]c3ccccc23)cc1OC	none
C=CCN1C(=O)/C(=C/c2ccc(N3CCOCC3)o2)C(=O)NC1=S	none
CN(CC(=O)Nc1ccccc1-c1ccccc1)C1CCCCC1	CHOP inh 83
CCn1nc(/C=C/c2ccccc2)nc2c(=O)n(C)c(=O)nc1-2	CHOP inh 105
CCCCCn1c(=O)c(C(=O)Nc2nc3ccccc3[nH]2)c(O)c2ccccc21	CHOP inh 98 | CHOP inh conf 109
CCn1nc(-c2cccs2)nc2c(=O)n(C)c(=O)nc1-2	none (no result: UPR XBP1 act, CHOP UPR activ, CHOP inh)
CC12CCC3C(CCC4=C(O)C(=O)CCC43C)C1CCC2=O (stereo not drawn)	none (no result: UPR XBP1 act, CHOP UPR activ, FXN GAA850 act)
C[C@H]1CCCC(=O)CCC/C=C/c2cc(O)cc(O)c2C(=O)O1	none
C[C@H]1C2Cc3ccc(O)cc3C1(C)CCN2CC1CC1 (stereo partly drawn)	none (no result: UPR XBP1 act, CHOP UPR activ, FXN GAA850 act)
CN(C)[C@@H]1C(=O)C(C(N)=O)=C(O)[C@@]2(O)C(=O)C3=C(O)c4c(O)cccc4[C@@](C)(O)[C@H]3[C@H](O)[C@@H]12	none
CCCC[N+]1(C)C2CC(OC(=O)[C@H](CO)c3ccccc3)CC1C1OC12 (stereo partly drawn)	none (no result: UPR XBP1 act, CHOP UPR activ, FXN GAA850 act)
NC(=S)c1cn(C2OC(CO)C(O)C2O)c2ncnc(N)c12 (stereo not drawn)	CHOP inh 105 (no result: UPR XBP1 act, CHOP UPR activ)
Cc1ccc(Cn2nnnc2CN2CCC(n3nnc4cc(C(F)(F)F)ccc43)CC2)cc1	none
CC(=Nc1ccc2c(c1)CCC2)c1c(O)n(C2CCCCC2)c(=O)[nH]c1=O	CHOP inh 87
CCCCn1c(=O)c(C(=O)Nc2cnccn2)c(O)c2ccccc21	CHOP inh 99 | CHOP inh conf 93
CN(C)[C@@H]1C(=O)C(C(N)=O)=C(O)[C@@]2(O)C(=O)C3=C(O)c4c(O)cccc4[C@@](C)(O)C3C[C@@H]12 (stereo partly drawn)	FXN GAA850 act 19 (no result: CHOP inh)
C=CCn1c(O)c(C=NCCCOc2ccc(CC)cc2)c(=O)[nH]c1=S	CHOP inh 77
Cc1ccc(C)c(CN2CCC(n3nnc4cc(F)ccc43)CC2)c1	CHOP inh 75
Cc1cc(C)c(S(=O)(=O)N2Cc3ccccc3-n3nncc3C2)c(C)c1	none (no result: UPR XBP1 act, CHOP UPR activ, CHOP inh)
Cc1ccc(S(=O)(=O)NCCC(=O)Nc2ccc(Cl)cc2C(=O)c2ccccc2)cc1	CHOP inh 94
CCOC(=O)C1=C(N)Oc2cc(C)oc(=O)c2C12C(=O)N1c3c(cc(OC)cc32)C(C)=CC1(C)C (stereo not drawn)	CHOP inh 76
O=C1NC(=O)N(CCC2=CCCCC2)C(=O)/C1=C\c1cccs1	CHOP inh 94
ON1C2CCCCC2N(O)C1c1ccccc1 (stereo not drawn)	CHOP inh 89
O=c1[nH]c(=S)n(CCC2=CCCCC2)c(O)c1C=NC1CCN(Cc2ccccc2)CC1	CHOP inh 81
COc1cc(/C=C(/C)[N+](=O)[O-])ccc1OCc1ccccc1Cl	CHOP inh 106
CCN(CC)c1ncnc2c1ncn2[C@@H]1O[C@H](COP(=O)(O)OP(=O)(O)C(Br)(Br)P(=O)(O)O)[C@@H](O)[C@H]1O	none (no result: UPR XBP1 act, CHOP UPR activ, FXN GAA850 act)
FC(F)(F)c1ccc2c(c1)nnn2C1CCN(Cc2nnnn2Cc2ccccc2)CC1	CHOP inh 88
Oc1ccc2c3c1O[C@H]1[C@@H](O)CC[C@@]4(O)[C@@H](C2)N(CC2CCC2)CC[C@]314	none (no result: CHOP inh)
Cn1cccc1/C=C1\C(=O)NC(=O)N(CCC2=CCCCC2)C1=O	none (no result: UPR XBP1 act, CHOP UPR activ)
O=[N+]([O-])/C=C/c1c(Cl)cccc1Cl	FXN GAA850 act 9.0 (no result: UPR XBP1 act, CHOP UPR activ, CHOP inh)
c1ccc(C2N3CCCN23)cc1 (stereo not drawn)	none
CN(N=O)c1ccc(O)c(O)c1	none (no result: UPR XBP1 act, CHOP UPR activ, FXN GAA850 act)
Cc1cccc(OP(=O)(Oc2ccccc2)OC(c2ccccc2)C(F)(F)F)c1 (stereo not drawn)	CHOP inh 76
C[C@H](Cc1ccc2c(c1)OC(C(=O)O)(C(=O)O)O2)NC[C@H](O)c1cccc(Cl)c1	none (no result: UPR XBP1 act, CHOP UPR activ, FXN GAA850 act)
C[C@@H]1C[C@H]2OC(=O)C3(CO3)[C@H]2[C@H](O)[C@]2(C)C(=O)C3OC3[C@@H]12 (stereo partly drawn)	CHOP inh 106 (no result: FXN GAA850 act)
CN1CCN(/N=C/c2c(O)n(CCC3=CCCCC3)c(=S)[nH]c2=O)CC1	none
